Measured values from ChEMBL document CHEMBL5030566, “First-in-Class Inhibitors of the Ribosomal Oxygenase MINA53” (J Med Chem, 2021).
Active and inactive are the calls of the source. The rule behind the calls is not given here.

Legend:
OCI-AML-3 = assay: Antiproliferative activity against human OCI-AML-3 cells at 100 uM incubated for 48 hrs by WST-1 assay; assay type: functional, cell-based
Method in brief: (§1)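 Leukemia/lymphoma lines plated in triplicate at 5×10^3 cells/well. Exposed to increasing compound concentrations (maximum 100 μM) for 48 h at 37 °C, 5% CO2. WST-1 reagent then added for 1 h. IC50 obtained by nonlinear regression of dose–response curves.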

[1] = Antiproliferative activity against human IMS-M2 cells at 100 uM incubated for 48 hrs by WST-1 assay; assay type: functional, cell-based; method in brief: as §1
OCI-AML2 = assay: Antiproliferative activity against human OCI-AML2 cells at 100 uM incubated for 48 hrs by WST-1 assay; assay type: functional, cell-based; method in brief: as §1
MV4-11 = assay: Antiproliferative activity against human MV4-11 cells at 100 uM incubated for 48 hrs by WST-1 assay; assay type: functional, cell-based; method in brief: as §1
Kasumi 1 = assay: Antiproliferative activity against human Kasumi 1 cells at 100 uM incubated for 48 hrs by WST-1 assay; assay type: functional, cell-based; method in brief: as §1
U-937 = assay: Antiproliferative activity against human U-937 cells at 100 uM incubated for 48 hrs by WST-1 assay; assay type: functional, cell-based; method in brief: as §1
NB-4 = assay: Antiproliferative activity against human NB-4 cells at 100 uM incubated for 48 hrs by WST-1 assay; assay type: functional, cell-based; method in brief: as §1
HL-60 = assay: Antiproliferative activity against human HL-60 cells at 100 uM incubated for 48 hrs by WST-1 assay; assay type: functional, cell-based; method in brief: as §1
KARPAS-299 = assay: Antiproliferative activity against human KARPAS-299 cells at 100 uM incubated for 48 hrs by WST-1 assay; assay type: functional, cell-based; method in brief: as §1
U-87 MG [2] = assay: Antiproliferative activity against human U-87 MG cells incubated for 72 to 120 hrs by MTT assay; assay type: functional, cell-based; conditions: U-87MG ATCC, time 72-120 hrs
Method in brief: (§2)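 HT-29, U-87MG or MKN-45 in RPMI with 10% FBS and L-glutamine. Seeded in sextuplicate at 1.5×10^3 cells/well; compounds at 10–100 μM added after 24 h and left 72, 96 or 120 h; 0.5% DMSO control. MTT absorbance read; viability as treated/control ×100. Mean ± SD of two independent experiments in triplicate.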

MKN-45 = assay: Antiproliferative activity against human MKN-45 cells at 10 to 100 uM incubated for 72 to 120 hrs by MTT assay; assay type: functional, cell-based; conditions: dose 10-100 µM, time 72-120 hrs; method in brief: as §2
HT-29 = assay: Antiproliferative activity against human HT-29 cells at 10 to 100 uM incubated for 72 to 120 hrs by MTT assay; assay type: functional, cell-based; conditions: dose 10-100 µM, time 72-120 hrs; method in brief: as §2
U-87 MG [3] = assay: Induction of DNA damage in human U-87MG cells assessed as increase in gamma H2AX phosphorylation at ser139 at 20 uM by Western blot analysis; assay type: functional, cell-based; conditions: U-87MG ATCC
U-87 MG [4] = assay: Antagonist cytotoxicity against human U-87MG cells assessed as reduction in cell viability at 20 uM after 24 hrs in presence of doxorubicin by MTT assay; assay type: functional, cell-based; conditions: U-87MG ATCC
Method in brief: (§3)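 U-87MG in RPMI with 10% FBS. Treated 24 h with doxorubicin alone, test compound alone, or both at a fixed doxorubicin:compound ratio of 1:20. Viability read by MTT absorbance and expressed as treated/control ×100. Mean ± SD of two independent experiments, each in triplicate.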

U-87 MG [5] = assay: Induction of cell cycle arrest in human U-87MG cells assessed as accumulation of cells at G2/M phase at 10 uM after 24 hrs by propidium iodide staining based flow cytometry analysis; assay type: functional; conditions: U-87MG ATCC
Method in brief: (§4)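 U-87MG treated 24 h with 10 μM compound, alone or with 0.5 μM doxorubicin. Cell-cycle phases and Sub-G1 fraction scored; three independent experiments.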

U-87 MG [6] = assay: Synergistic cytotoxicity against human U-87MG cells assessed as combinantion index at ED50 after 24 hrs in presence of doxorubicin by MTT assay; assay type: functional, U-87MG ATCC
Method in brief: (§5)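 Doxorubicin combined with inhibitor at a fixed 1:20 concentration ratio, 24 h exposure, U-87MG viability read by MTT. Combination index calculated with the CI equation and plotted against fractional growth inhibition. CI <0.9 is scored as synergism, 0.9–1.1 as additivity, >1.1 as antagonism. Mean of two independent experiments in triplicate.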

U-87 MG [7] = assay: Synergistic cytotoxicity against human U-87MG cells assessed as combinantion index at ED75 after 24 hrs in presence of doxorubicin by MTT assay; assay type: functional, U-87MG ATCC; method in brief: as §5
U-87 MG [8] = assay: Synergistic cytotoxicity against human U-87MG cells assessed as combinantion index at ED90 after 24 hrs in presence of doxorubicin by MTT assay; assay type: functional, U-87MG ATCC; method in brief: as §5
HeLa [9] = assay: Antiproliferative activity against human HeLa cells at 10 to 100 uM incubated for 72 to 120 hrs by MTT assay; assay type: functional, cell-based; conditions: dose 10-100 µM, time 72-120 hrs
Method in brief: (§6)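 HEK293T or HeLa grown in DMEM with 10% FBS, mycoplasma-tested and STR-authenticated. Compounds added 24 h after seeding at 10–100 μM for 72–120 h; 0.5% DMSO as control. Viability by MTT colorimetric assay, expressed as treated/control ×100.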

HEK-293T = assay: Antiproliferative activity against human HEK293T cells at 10 to 100 uM incubated for 72 to 120 hrs by MTT assay; assay type: functional, cell-based; conditions: dose 10-100 µM, time 72-120 hrs; method in brief: as §6
HEK293T [10] = assay: Binding affinity to MINA53 in HEK293T cells assessed as substrate trapping using RPL27A as substrate at 100 uM after 18 hrs by immunoprecipitation analysis; assay type: cell-based; conditions: Homo sapiens
Method in brief: (§7)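 HEK293T transiently expressing HA-MINA53, HA-NO66 or empty vector. Treated with 100 μM compound or 0.5% DMSO for 18 h. Cells lysed 1 h at 4 °C in JIES buffer; anti-HA agarose IP overnight, washed, eluted with HA peptide. Blots probed for RPL27A (MINA53) or RPL8 (NO66).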

HeLa [11] = assay: Binding affinity to MINA53 in HeLa cells assessed as substrate trapping using RPL27A as substrate at 100 uM after 18 hrs by immunoprecipitation analysis; assay type: cell-based; conditions: Homo sapiens
U-87 MG [12] = assay: Binding affinity to MINA53 in U-87MG cells assessed as substrate trapping using RPL27A as substrate at 100 uM after 18 hrs by immunoprecipitation analysis; assay type: cell-based; conditions: Homo sapiens
HEK293T [13] = assay: Binding affinity to NO66 in HEK293T cells assessed as substrate trapping using RPL8 as substrate at 100 uM after 18 hrs by immunoprecipitation analysis; assay type: cell-based; conditions: Homo sapiens; method in brief: as §7
U-87 MG [14] = assay: Inhibition of KDM5 in human U-87MG cells assessed as increase in H3K4me3 level after 48 hrs by immunofluorescence analysis; assay type: cell-based
Method in brief: (§8)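 U-87MG on coverslips, treated 24 h after plating with 50 μM compound for 48 h. Reference inhibitors: CPI-455 25 μM (KDM5), IOX-1 100 μM (KDM4), GSK-J4 10 μM (KDM6). PFA-fixed cells immunostained for H3K4me3, H3K9me3 or H3K27me3 with DAPI counterstain. Per-cell nuclear intensity quantified, ≥50 cells per condition; Mann–Whitney test vs DMSO.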

U-87 MG [15] = assay: Inhibition of KDM4 in human U-87MG cells assessed as increase in H3K9me3 level after 48 hrs by immunofluorescence analysis; assay type: cell-based; method in brief: as §8
U-87 MG [16] = assay: Inhibition of KDM6 in human U-87MG cells assessed as increase in H3K27me3 level after 48 hrs by immunofluorescence analysis; assay type: cell-based; method in brief: as §8
U-87 MG [17] = assay: Cytotoxicity against human U-87MG cells assessed as doxorubicin sensitization after 24 hrs in presence of doxorubicin by MTT assay; assay type: functional, cell-based; conditions: U-87MG ATCC; method in brief: as §3
U-87 MG [18] = assay: Cytotoxicity against human U-87MG cells assessed as reduction in cell viability after 24 hrs in presence of doxorubicin by MTT assay; assay type: functional, cell-based; conditions: U-87MG ATCC; method in brief: as §3
U-87 MG [19] = assay: Synergistic cytotoxicity against human U-87MG cells assessed as reduction in cell viability at 20 uM after 24 hrs in presence of doxorubicin by MTT assay; assay type: functional, U-87MG ATCC; method in brief: as §3
U-87 MG [20] = assay: Induction of apoptosis in human U87-MG cells assessed as increase in sub-G1 cells at 10 uM after 24 hrs by propidium iodide staining based flow cytometry analysis; assay type: functional, cell-based; conditions: U-87MG ATCC; method in brief: as §4
U-87 MG [21] = assay: Induction of apoptosis in human U87-MG cells assessed as increase in apoptotic cells at 10 uM after 24 hrs in presence of 0.5 uM doxorubicin by propidium iodide staining based flow cytometry analysis; assay type: functional, U-87MG ATCC; method in brief: as §4
Homo sapiens [22] = species: Homo sapiens; assay: Inhibition of recombinant human NO66 expressed in Escherichia coli BL21 (DE3) using RPL8 N205PVEHPFGGGNHQHIGKPST224 as substrate at 100 uM preincubated for 15 mins followed by substrate addition and measured after 30 to 60 mins by RapidFire Mass spectrometry assay; conditions: time 45-75 min
Method in brief: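 NO66 (E. coli BL21(DE3)-R3-pRARE2, TEV-cleaved) at 375 nM in 50 mM MES pH 7.0, 150 mM NaCl. Preincubated 15 min with compound. […] Formic-acid quench, RapidFire SPE-MS % hydroxylation.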

Homo sapiens [23] = species: Homo sapiens; assay: Inhibition of recombinant human MINA53 expressed in Escherichia coli BL21 (DE3) using RPL27A G31RGNAGGLHHHRINFDKYHP49 as substrate at 100 uM preincubated for 15 mins followed by substrate addition and measured after 30 to 60 mins by RapidFire Mass spectrometry assay; conditions: time 45-75 min

O=C(O)c1c[nH]c(=S)[nH]c1=O
IC50 (OCI-AML-3): Not Active
IC50 [1]: Not Active
IC50 (OCI-AML2): Not Active
IC50 (MV4-11): Not Active
IC50 (Kasumi 1): Not Active
IC50 (U-937): Not Active
IC50 (NB-4): Not Active
IC50 (HL-60): Not Active
IC50 (KARPAS-299): Not Active
Activity (U-87 MG [2]): inactive
Activity (MKN-45): inactive
Activity (HT-29): inactive
Activity (U-87 MG [3]): inactive
Activity (U-87 MG [4]): Active
Activity (U-87 MG [5]): inactive
CI (U-87 MG [6]): 1
CI (U-87 MG [7]): 1
CI (U-87 MG [8]): 1

O=C(O)c1cnc(SCCc2ccccc2)[nH]c1=O
IC50 (OCI-AML-3): Not Active
IC50 [1]: Not Active
IC50 (OCI-AML2): Not Active
IC50 (MV4-11): Not Active
IC50 (Kasumi 1): Not Active
IC50 (U-937): Not Active
IC50 (KARPAS-299): Not Active
Activity (U-87 MG [2]): Active
Activity (MKN-45): Active
Activity (HeLa [9]): Active
Activity (HT-29): inactive
Activity (HEK-293T): Active
Activity (HEK293T [10]): Active
Activity (HeLa [11]): Active
Activity (U-87 MG [12]): Active
Activity (HEK293T [13]): inactive
inhibition (U-87 MG [14]): inactive
inhibition (U-87 MG [15]): inactive
inhibition (U-87 MG [16]): inactive
Activity (U-87 MG [3]; TDE = time-dependent effect): Tde
Activity (U-87 MG [17]): Dose-Dependent Effect
Activity (U-87 MG [18]): Dose-Dependent Effect
Activity (U-87 MG [19]): 75%
Activity (U-87 MG [5]): Active
Activity (U-87 MG [20]): Active
Activity (U-87 MG [21]): 60%
CI (U-87 MG [6]): 0.32
CI (U-87 MG [7]): 0.63
CI (U-87 MG [8]): 22.1

COC(=O)c1cnc(SCCCc2ccccc2)[nH]c1=O
Activity (U-87 MG [2]): Active
Activity (MKN-45): Active
Activity (HT-29): Active

O=C(O)CCNc1cc(N2CCc3ccccc3CC2)nc(-c2ccccn2)n1
inhibition (Homo sapiens [22]): inactive
inhibition (Homo sapiens [23]): inactive

O=C(O)c1cnc(SCCCc2ccccc2)[nH]c1=O
IC50 (OCI-AML-3): Not Active
IC50 [1]: Not Active
IC50 (OCI-AML2): Not Active
IC50 (MV4-11): Not Active
IC50 (Kasumi 1): Not Active
IC50 (U-937): Not Active
IC50 (KARPAS-299): Not Active
Activity (U-87 MG [2]): Active
Activity (MKN-45): Active
Activity (HeLa [9]): Active
Activity (HT-29): inactive
Activity (HEK-293T): Active
Activity (HEK293T [10]): Active
Activity (HeLa [11]): Active
Activity (U-87 MG [12]): Active
Activity (HEK293T [13]): inactive
inhibition (U-87 MG [14]): inactive
inhibition (U-87 MG [15]): inactive
inhibition (U-87 MG [16]): inactive
Activity (U-87 MG [3]; TDE = time-dependent effect): Tde
Activity (U-87 MG [17]): Dose-Dependent Effect
Activity (U-87 MG [18]): Dose-Dependent Effect
Activity (U-87 MG [19]): 75%
Activity (U-87 MG [5]): Active
Activity (U-87 MG [20]): Active
Activity (U-87 MG [21]): 60%
CI (U-87 MG [6]): 0.21
CI (U-87 MG [7]): 0.13
CI (U-87 MG [8]): 0.18
